These results are taken from ChEMBL document CHEMBL3243919, “11,12-Secoprostaglandins. 3. 8-Alkylthio(sulfinyl and sulfonyl)-12-hydroxyalkanoic acids and related compounds” (J Med Chem, 1977).

Calls of active or inactive are those of the source. No cut-off for these calls is given here.

One may read the inhibition as the share of the control response that was lost under treatment.

Data set [1] is filed under the species Mus musculus. In words: Binding affinity to prostanoid receptor in [8-14C]adenine-treated CD-1 mouse ovary assessed as increase in c-AMP production at 25 ug/ml after 30 mins by paper chromatographic analysis in presence of phosphodiesterase inhibitor theophylline relative to control. Type of data set: tissue-based. As to conditions: Female gonad. In a few lines:
(§1)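 Mouse ovaries, three per incubation (15-25 mg), preincubated 1 h at 37 °C with shaking in aerated Krebs-Ringer phosphate buffer pH 7.2 containing [8-14C]adenine. Theophylline and test compound (in Me2SO) were then added, with a further 30 min at 37 °C. Stopped with trichloroacetic acid, homogenized and centrifuged. [14C]-cAMP isolated, including paper chromatography. Result is fold increase over untreated ovaries.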

The species named for data set [2] is Mus musculus. Briefly: Binding affinity to prostanoid receptor in [8-14C]adenine-treated CD-1 mouse ovary assessed as increase in c-AMP production at 100 ug/ml after 30 mins by paper chromatographic analysis in presence of phosphodiesterase inhibitor theophylline relative to control. Type of data set: tissue-based. The note with it: Female gonad. In a few lines: as §1

Data set [3] is filed under the species Rattus norvegicus. In words: Binding affinity to prostanoid receptor in rat lipocytes assessed as compound equivalent to cold PGE1 in displacing [3H]-PGE1 from receptor after 60 mins. Type of data set: cell-based. In a few lines: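 Test compound incubated with 0.4 ng [3H]-PGE1 and 125 µg rat lipocyte binding preparation for 60 min at 37 °C. Bound [3H]-PGE1 then measured. Three test concentrations, run in duplicate.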

For data set [4], the species on record is Mus musculus. Briefly: Binding affinity to prostanoid receptor in [8-14C]adenine-treated CD-1 mouse ovary assessed as increase in c-AMP production at 1 ug/ml after 30 mins by paper chromatographic analysis in presence of phosphodiesterase inhibitor theophylline relative to control. Type of data set: tissue-based. As to conditions: Female gonad. In a few lines:
as §1

The species named for data set [5] is Mus musculus. In words: Binding affinity to prostanoid receptor in [8-14C]adenine-treated CD-1 mouse ovary assessed as increase in c-AMP production at 0.05 ug/ml after 30 mins by paper chromatographic analysis in presence of phosphodiesterase inhibitor theophylline relative to control. In kind it is tissue-based. The note with it: Female gonad. In a few lines:
as §1

Data set [6] has as its system Lymphocyte. In words: Inhibition of antigen-induced lymphocyte (unknown origin) transformation at 10 ug/mL relative to control. Type of data set: functional.
For data set [7], the species on record is Homo sapiens. In words: Binding affinity to prostanoid receptor in [8-14C]adenine-treated human psoriatic skin slices assessed as increase in c-AMP production at 10 ug/ml after 30 mins by paper chromatographic analysis relative to control. In a few lines:
(§2)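 Psoriatic skin biopsied from patients off medication ≥48 h, under sc 1-2% lidocaine, and cut into 10-30 mg slices. Preincubated with [14C]adenine about 60 min at 22 °C, then 45 min at 37 °C, then 30 min at 37 °C with test compound. Stopped with TCA to 2.5%, then pulverized at -70 °C and homogenized. Supernatant [14C]-cAMP expressed as fold over unmedicated slices; average of four experiments.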

The species entered for data set [8] is Mus musculus. In words: Binding affinity to prostanoid receptor in [8-14C]adenine-treated CD-1 mouse ovary assessed as increase in c-AMP production at 0.01 ug/ml after 30 mins by paper chromatographic analysis in presence of phosphodiesterase inhibitor theophylline relative to control. In kind it is tissue-based. As to conditions: Female gonad. In a few lines:
as §1

The species named for data set [9] is Mus musculus. In words: Binding affinity to prostanoid receptor in [8-14C]adenine-treated CD-1 mouse ovary assessed as increase in c-AMP production at 0.1 ug/ml after 30 mins by paper chromatographic analysis in presence of phosphodiesterase inhibitor theophylline relative to control. Type of data set: tissue-based. The note with it: Female gonad. In a few lines: as §1

For data set [10], the species on record is Mus musculus. Briefly: Binding affinity to prostanoid receptor in [8-14C]adenine-treated CD-1 mouse ovary assessed as increase in c-AMP production at 10 ug/ml after 30 mins by paper chromatographic analysis in presence of phosphodiesterase inhibitor theophylline relative to control. Type of data set: tissue-based. As to conditions: Female gonad. In a few lines:
as §1

Data set [11] is filed under the species Homo sapiens. In words: Binding affinity to prostanoid receptor in [8-14C]adenine-treated human psoriatic skin slices assessed as increase in c-AMP production at 100 ug/ml after 30 mins by paper chromatographic analysis relative to control. In a few lines:
as §2

Data set [12] relates to Rattus norvegicus. In words: Antihypertensive activity in spontaneous hypertensive rat model up to 40 mg/kg, po. Type of data set: functional, organism-based. Details: dose 40 mg/kg. In a few lines:
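Spontaneously hypertensive rats dosed po at up to 40 mg/kg; antihypertensive effect assessed.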

The species named for data set [13] is Homo sapiens. In words: Binding affinity to prostanoid receptor in [8-14C]adenine-treated human psoriatic skin slices assessed as increase in c-AMP production at 200 ug/ml after 30 mins by paper chromatographic analysis relative to control. In a few lines: as §2
Data set [14] addresses T1, 15-hydroxyprostaglandin dehydrogenase [NAD(+)] (Homo sapiens, UniProt P15428).
T1 sequence (P15428 whole entry): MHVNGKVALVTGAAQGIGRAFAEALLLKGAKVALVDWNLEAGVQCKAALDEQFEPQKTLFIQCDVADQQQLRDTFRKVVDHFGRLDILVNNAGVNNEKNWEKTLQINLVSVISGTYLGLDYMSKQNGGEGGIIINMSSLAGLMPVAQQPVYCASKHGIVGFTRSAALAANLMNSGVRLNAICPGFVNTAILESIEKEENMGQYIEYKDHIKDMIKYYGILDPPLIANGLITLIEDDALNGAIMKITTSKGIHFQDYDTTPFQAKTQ
In words: Metabolic stability of the compound assessed as 15-hydroxyprostanoid dehydrogenase (unknown origin)-mediated metabolite formation. In kind it is ADME.

Data set [15] deals with Lymphocyte. Briefly: Inhibition of antigen-induced lymphocyte (unknown origin) transformation at 1 ug/mL relative to control. Type of data set: functional.
For data set [16], the species on record is Homo sapiens. Briefly: Binding affinity to prostanoid receptor in [8-14C]adenine-treated human psoriatic skin slices assessed as increase in c-AMP production at 25 ug/ml after 30 mins by paper chromatographic analysis relative to control. In a few lines: as §2
The test system of a further data set is Canis familiaris. Briefly: Antisecretory activity in dog assessed as reduction of gastric acid release at 12.3 mg/kg, po. As to conditions: Canis lupus familiaris, Stomach. Details: dose 12.3 mg/kg. In kind it is functional, organism-based. In a few lines: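 Given orally to dogs at 12.3 mg/kg; gastric acid antisecretory effect assessed.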
Data set [17] is filed under the species Homo sapiens. In words: Binding affinity to prostanoid receptor in [8-14C]adenine-treated human psoriatic skin slices assessed as increase in c-AMP production at 50 ug/ml after 30 mins by paper chromatographic analysis relative to control. In a few lines: as §2
The species entered for data set [18] is Mus musculus. In words: Binding affinity to prostanoid receptor in [8-14C]adenine-treated CD-1 mouse ovary assessed as increase in c-AMP production at 50 ug/ml after 30 mins by paper chromatographic analysis in presence of phosphodiesterase inhibitor theophylline relative to control. The note with it: Female gonad. In kind it is tissue-based. In a few lines: as §1

The species named for data set [19] is Mus musculus. In words: Binding affinity to prostanoid receptor in [8-14C]adenine-treated CD-1 mouse ovary assessed as increase in c-AMP production at 200 ug/ml after 30 mins by paper chromatographic analysis in presence of phosphodiesterase inhibitor theophylline relative to control. Type of data set: tissue-based. As to conditions: Female gonad. In a few lines: as §1

`CS(=O)(=O)C(CCCCCCC(=O)O)CCCC(O)COc1ccc(F)cc1` (stereo not drawn): the fold change (FC) was 23 in the data set listed under Mus musculus [1], 27 in the data set listed under Mus musculus [2] and 1 in the data set listed under Mus musculus [4]. The INH in the data set filed under Rattus norvegicus [3] is 1.11 µgequiv.

As to `CCCCCC(O)CCCC(CCCCCCC(=O)O)SC` (mixture of isomers), the fold change (FC) in the data set listed under Mus musculus [1] turned out to be 35; in the data set filed under Mus musculus [2], 24; in the data set listed under Mus musculus [4] it was 2.5. For the same compound, the INH in the data set listed under Rattus norvegicus [3] was 0.77 µgequiv.

For `CCCCC[C@H](O)/C=C/[C@H]1[C@H](O)CC(=O)[C@@H]1CCCCCCC(=O)O` [ALPROSTADIL], the fold change (FC) was determined as 29 in the data set listed under Mus musculus [5]; 10 in the data set filed under Homo sapiens [7]; 54 in the data set filed under Mus musculus [4]; 8 in the data set listed under Mus musculus [8]; 25 in the data set filed under Mus musculus [9]. The compound further gave an inhibition at 10 µg/mL in the data set on Lymphocyte [6] of 82%.

Regarding `CCCCCC(O)CCCC(CCCCCCC(=O)O)S(C)(=O)=O` (mixture of isomers), the fold change (FC) in the data set listed under Mus musculus [10] was 24; in the data set listed under Homo sapiens [11], 3.5; in the data set filed under Mus musculus [1], 27; in the data set filed under Mus musculus [2], 38; in the data set filed under Mus musculus [4] it was 14; in the data set filed under Homo sapiens [13] it was 2.7. Further, the figures for the fold change (FC) in the data set filed under Homo sapiens [16], in the data set listed under Mus musculus [9] and in the data set filed under Homo sapiens [17] were 2.5, 2 and 3.4, respectively. The result in the data set on Rattus norvegicus [12] and in the data set on Canis familiaris was inactive. This compound also displayed an inhibition at 10 µg/mL in the data set on Lymphocyte [6] of 88%. Also, the INH in the data set filed under Rattus norvegicus [3] is 0.67 µgequiv. Also, the Stability entry in data set [14] is recorded as “Stable”. This compound came in with an inhibition at 1 µg/mL in the data set on Lymphocyte [15] of 30%.

As to `CCCCCC(O)CCCC(CCCCCCC(=O)O)C(C)=O` (stereo not drawn), the fold change (FC) in the data set listed under Mus musculus [10] worked out at 11; in the data set listed under Mus musculus [18], 16; in the data set listed under Mus musculus [1], 14; in the data set filed under Mus musculus [2] it was 23; in the data set filed under Mus musculus [4] it was 2; in the data set listed under Mus musculus [19], 16. Besides, in the data set listed under Rattus norvegicus [3], the INH turned out to be 1700 ngequiv.

For the compound `CCCCCC(O)CCCC(CCCCCCC(=O)O)[S+](C)[O-]` (mixture of isomers), the results for the fold change (FC) in the data set filed under Mus musculus [1], in the data set listed under Mus musculus [2] and in the data set listed under Mus musculus [4] were 40, 57 and 4, respectively. Besides, in the data set filed under Rattus norvegicus [3], the INH was 7.14 µgequiv.

Take `CCCCCC(O)CCCC(CCCCCCC(=O)O)S(=O)(=O)CCO` (mixture of isomers): the fold change (FC) turned out to be 2 in the data set filed under Mus musculus [1], 10 in the data set filed under Mus musculus [2] and 0.7 in the data set filed under Mus musculus [4].

On to `CCCCCC(O)CCCC(CCCCCCC(=O)O)SCCO` (mixture of isomers), for which the results for the fold change (FC) in the data set listed under Mus musculus [1], in the data set listed under Mus musculus [2] and in the data set filed under Mus musculus [4] were 4, 14 and 1.5, respectively.

With `CCCCC[C@H](O)CC[C@H]1CCC(=O)[C@@H]1CCCCCCC(=O)O`, the fold change (FC) in the data set listed under Mus musculus [10] is 25; in the data set listed under Mus musculus [18], 19; in the data set listed under Mus musculus [1] it was 26; in the data set listed under Mus musculus [4], 10. Moreover, the INH in the data set filed under Rattus norvegicus [3] amounted to 10 ngequiv.

`CCCCCC(O)CCCCCS(=O)(=O)CCCCCCCC(=O)O` (racemic): the fold change (FC) in the data set filed under Mus musculus [1] worked out at 0.5; in the data set filed under Mus musculus [2], 1.
